# 697 NFkB inh – lowers PMA/ionomycin-induced NF-kB signal in 697 B cells; inhibition, % at 4 µM; 697 B-cell NF-kB luciferase reporter, 16 h; actives 0.33% (n = 330,000); in the data active = inhibition above about 35%
# Jurkat NFkB inh – inhibitors of the PMA/ionomycin-induced NF-kB reporter in Jurkat cells. PMA/ionomycin-induced NF-kB luciferase reporter, luminescence. inhibition, % at 4 µM. actives 0.53% (n = 330,000); in the data active = inhibition above about 50%
# GalR3 antag – blocks the human galanin receptor 3; actives 0.44% (n = 360,000); AID 651719; inhibition, % at 3 µM; HEK293 GalR3-CNG cAMP membrane potential fluorescence; galR3 body fused to GalR1 C-terminus; O60755;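 active = inhibition above the screen-wide average plus 3 SD, cut at about 13% in these data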;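 also: forskolin and galanin both at EC90 stimulate the cells; cAMP rise reported by CNG channel membrane potential dye signal; 0% = forskolin plus galanin with DMSO and 100% = forskolin alone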
# NR2E3 ag-1 – NR2E3 (human) agonism; Q9Y5X4; GST-NR2E3/biotin-RetCOR TR-FRET, 1536-well; inhibition of corepressor binding, % at 4.78 µM; actives 0.12% (n = 320,000);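 active = percent inhibition above the cutoff of mean plus 3 SD of all tested compounds, set per screening campaign, cut at about 20% in these data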;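 also: 0% = DMSO wells and 100% = biotin wells as full block of FRET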
# Target sequence (Q9Y5X4 whole entry, looked up): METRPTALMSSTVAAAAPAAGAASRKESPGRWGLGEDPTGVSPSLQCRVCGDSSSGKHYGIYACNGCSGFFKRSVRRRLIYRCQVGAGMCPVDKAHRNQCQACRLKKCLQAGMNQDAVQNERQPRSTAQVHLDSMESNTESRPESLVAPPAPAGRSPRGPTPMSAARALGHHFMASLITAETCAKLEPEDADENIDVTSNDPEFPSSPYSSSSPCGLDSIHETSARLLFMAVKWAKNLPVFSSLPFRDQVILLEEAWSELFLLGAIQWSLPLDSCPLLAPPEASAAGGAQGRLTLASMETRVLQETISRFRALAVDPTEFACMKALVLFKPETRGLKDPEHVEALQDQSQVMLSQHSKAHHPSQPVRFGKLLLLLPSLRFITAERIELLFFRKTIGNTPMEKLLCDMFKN
#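 Material – GST-tagged NR2E3 plus biotinylated RetCOR corepressor · Quantity – NR2E3 fusion 1.35 nM · Times – 5 h incubation at 4 °C · Medium – pH 7.5 Tris-based buffer · Technique – TR-FRET, Eu(K)-anti-GST donor, streptavidin-D2 acceptor, ex 340, em 617/671 nm · Benchmarks – high control biotin, low control 0.6% DMSO · Format – 1536-well plates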
# Gli-Sufu antag – antagonists of Gli-Sufu signaling; inhibition, % at 5 µM; actives 0.74% (n = 340,000); Sufu-KO-LIGHT fibroblasts, Gli luciferase reporter luminescence;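 active = inhibition above about 55%, limit read from the data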;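 also: 0% = DMSO-treated cells and 100% = wells with medium but no cells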
# NR2E3 ag-2 – human photoreceptor-specific nuclear receptor agonism; CHO-S Gal4-NCOR/VP16-NR2E3 two-hybrid, luciferase; actives 0.35% (n = 360,000); inhibition of corepressor binding, % at 3.98 µM; Q9Y5X4; AID 602229;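 active = inhibition above the mean of all tested compounds plus 3 SD, cut at about 70% in these data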;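 also: 0% = DMSO with NR2E3 transfected cells and 100% = cells lacking NR2E3 construct; higher means lower luciferase signal from less NR2E3 corepressor binding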
# Jurkat NFkB conf – inhibitors of the PMA/ionomycin-induced NF-kB reporter in Jurkat cells, retest; actives 27% (n = 2,700); AID 435020; shares compounds with Jurkat NFkB inh; Jurkat NF-kB luciferase, 16 h; inhibition, % at 4 µM;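 active = inhibition reaching about 45% at 4 µM in either replicate, limit read from the data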;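 also: plate controls were PMA/ionomycin stimulated DMSO wells for no effect and unstimulated DMSO wells for full effect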
# 697 NFkB conf – inhibitors of the PMA/ionomycin-induced NF-kB reporter in 697 B cells, retest | shares compounds with 697 NFkB inh | 697 B-cell NF-kB luciferase, 16 h | inhibition, % at 4 µM | actives 35% (n = 2,000) | AID 449746; in the data active = inhibition mostly above about 28%, no sharp cut-off; inactive = mostly below about 22%
# * hit, by the source's call; i = inactive; nt = no result shown. Compounds with a hit are over-represented: about 1.8% of the library has one in this group of screens.
SMILES,697 NFkB inh,Jurkat NFkB inh,GalR3 antag,NR2E3 ag-1,Gli-Sufu antag,NR2E3 ag-2,Jurkat NFkB conf,697 NFkB conf
CCCCCCCCN1C(=O)[C@@H](CC(=O)NCc2cccc(C(F)(F)F)c2)C[C@@]2(C(=O)OC)C1=C[C@H](C1CCCC1)O[C@@H]2C,nt,nt,-4,nt,nt,nt,nt,nt
Nc1[nH]c(C(=O)c2ccccc2)c(-c2ccccc2[N+](=O)[O-])c1C(=O)NCCc1c[nH]c2ccccc12,nt,nt,-2,nt,nt,nt,nt,nt
CC(C)(C)c1ccc(NC(=O)c2ccsc2)cc1,-324,-180,-5,-1,-75,-78,-166,-368
N#Cc1cc2c(nc1SCc1nc3ccccc3[nH]1)CCC2,-131,-169,nt,9,nt,nt,-56,nt
Cc1ccnc(NC(=O)Nc2ccc3c(c2)N(C)C(=O)CS3)c1,-338,-77,-8,1,-100,-39,nt,-227
CN[C@H]1CCc2cc(OC)c(OC)c(OC)c2-c2ccc(OC)c(=O)cc21,-330,72*,3,3,45,28,66*,-210
O=C(CNS(=O)(=O)c1cccc(Cl)c1)Nc1ccc(-c2nc3ccccc3s2)cc1,-319,-127,-1,-4,-81,-141,nt,-229
Oc1ccccc1C1NN=C(c2ccccc2)S1 (configuration not stated),-214,-175,-8,0,-11,-111,-121,nt
CCCCOc1ccccc1NC(=O)Cn1c(-c2nonc2N)nc2ccccc21,35*,59*,-7,4,31,-119,30,-56
O=c1c2ccccc2oc2cc(OCc3ccc(F)cc3)cc(O)c12,17,-23,-5,nt,22,10,nt,nt
CC/C(=N\NC(=O)c1csc(C)c1C)c1cccs1,-157,-157,-2,0,-107,-50,-29,nt
COc1ccc(S(=O)(=O)N2CCCC2CNC(=O)C(=O)NCCc2ccccc2)cc1 (configuration not stated),-32,54*,-1,-1,-6,-53,29,nt
CCC/C(=C1/c2ccccc2C(=O)N1c1ccccc1)c1c(C)noc1C,nt,nt,-2,nt,nt,nt,nt,nt
COc1ccc(S(=O)(=O)N2CCN(Cc3ccccc3)CC2)c(C)c1,7,1,-6,1,5,-17,nt,nt
COc1cc2c(cc1OC)C(C)N(C(=O)c1cc(C)on1)CC2 (configuration not stated),21,64*,10,-1,37,7,51*,nt
O=c1oc(-c2cccs2)nc2sc3c(c12)CCCC3,-32,4,-2,3,-11,-29,nt,nt
CC(C)c1ccc(/C=N/n2c(COc3ccccc3)n[nH]c2=S)cc1,14,-27,-8,1,-3,1,nt,nt
CC(=O)c1sc(NC(=O)C=C(C)C)nc1C,6,-11,-5,4,-4,-18,nt,nt
COc1ccc(OC)c(C(=O)NC(CC(N)=O)c2ccc(N3CCN(c4ccc(F)cc4)CC3)c([N+](=O)[O-])c2)c1 (configuration not stated),7,-1,-6,8,-7,-14,nt,nt
Brc1ccc(OCCN2CCOCC2)cc1,11,6,-9,3,16,4,nt,nt
Cc1cc(N2CCOCC2)n2ncc(-c3ccc(Cl)cc3)c2n1,-361,-157,-1,-1,-15,12,-24,-230
Nc1nc2c(-c3ccc(Br)cc3)nnn2c2ccccc12,-258,-152,-6,2,-86,-154,-126,-249
COc1ccc(Nc2nc(N)c(C(=O)c3ccc(OC)cc3)s2)cc1,-61,50,-6,-1,6,-36,14,nt
C=CCNc1nc(-c2ccc3c(c2)OCCO3)cs1,-181,-152,-1,-3,-101,-193,-8,nt
COc1cc(Cn2c(-c3nonc3N)nc3ccccc32)ccc1C,6,62*,-8,-5,4,-103,46,nt
SMILES,697 NFkB inh,Jurkat NFkB inh,GalR3 antag,NR2E3 ag-1,Gli-Sufu antag,NR2E3 ag-2,Jurkat NFkB conf,697 NFkB conf
Cc1ccc(CNc2nc3ccccc3s2)s1,-265,-108,-1,-4,-95,-119,nt,-293
Cc1cc(N2CCCCC2)n2ncc(-c3ccc(Cl)cc3)c2n1,-309,-189,-4,-6,-11,-11,-80,-214
Cc1ccc(C(=O)O/N=C(\N)c2ccccc2)c(Cl)c1,-343,-50,-4,-3,3,24,nt,-354
NC(=O)C1CCN(c2ccc3c(c2)S(=O)(=O)c2ccccc2C3=O)CC1,-4,-40,-5,1,3,10,nt,nt
Cn1c(=O)cc(Nc2ccccc2)c2c(=O)n(-c3ccccc3)c(=O)n(-c3ccccc3)c21,43*,-7,3,0,12,-20,nt,32*
CN=c1scc(C)n1/N=C/c1ccc(O)cc1O,-290,-165,-4,-3,-66,-108,-110,-250
O=C(Nc1ccccc1)Nc1ncc([N+](=O)[O-])s1,-260,-80,-13,nt,-110,36,nt,-351
COc1ccc(C(=O)Nc2nc3c(s2)CCCC3)cc1S(=O)(=O)N1CCCc2ccccc21,i,-48,-4,2,16,45,nt,i
Nc1cccc2c1C(=O)N(CCOc1ccccc1F)C2=O,-319,-183,-8,2,9,-118,-120,-360
CCN1CCN(c2ncnc3sc(C)c(-c4ccccc4)c23)CC1,-12,-2,-11,1,33,-6,nt,nt
Nc1cccc2nc3ccccc3cc12,24,62*,nt,6,-15,-43,-4,nt
CC(C)(C)c1ccc(S(=O)(=O)NCC(=O)Nc2ccc(-c3nc4ccccc4s3)cc2)cc1,-157,-31,2,1,-18,-103,nt,nt
COc1ccc(NC(=O)c2cc(CC(C)C)nc3ccccc23)cc1,-287,38,-1,-1,-15,21,nt,-345
COC(=O)c1c(-c2ccccc2)csc1NC(=O)c1ccco1,-219,-153,1,1,-87,-85,-69,nt
Cc1ccc2nc(NC(=O)c3ccc(Cl)s3)sc2c1,-215,-162,-3,0,-108,-127,-140,nt
COc1cc([N+](=O)[O-])ccc1N/C=C/C(=O)c1cccs1,-267,-188,-6,1,-67,-125,-72,-169
Cc1ccc(C(=O)OC(C)C(=O)NC2CCCCC2C)cc1S(=O)(=O)N1CCCCC1 (configuration not stated),-3,3,-6,3,11,-22,nt,nt
CN(C)c1ccc(Nc2nc(N)c3ccccc3n2)cc1,-83,-23,-12,-13,23,-174,nt,nt
COCCN1Cc2cc(C(=O)OC)c3c(c2C1=O)c1cc(F)ccc1n3S(=O)(=O)c1cccc(C)c1,nt,nt,-4,nt,nt,nt,nt,nt
